# System: Malassezia globosa
# Settings: 10 uM
row,SMILES,kcat
1,NCCc1c[nH]cn1,18.5 ×10⁵ /s

# System: Malassezia globosa
# Assay: Activation of Malassezia globosa beta-carbonic anhydrase incubated for 15 mins prior to testing by stopped flow CO2 hydrase method
# Settings: not given
# Procedure, shortened: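 Recombinant M. globosa β-CA (12.1 nM in assay; enzymes 10-14 nM) preincubated with activator 15 min at room temperature. CO2 hydration followed 10 s at 25 °C by stopped-flow, phenol red 0.2 mM at 557 nm, 20 mM Tris pH 8.3, 20 mM NaClO4; CO2 0.17-17 mM. Initial velocities from the first 5-10% of at least six traces, uncatalyzed rate subtracted; KA from the competitive steady-state equation; mean of 3 assays.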
row,SMILES,KA
1,N[C@H](Cc1c[nH]cn1)C(=O)O,18.1 µM
2,N[C@@H](Cc1ccccc1)C(=O)O,34.1 µM
3,Nc1ccc(C[C@H](N)C(=O)O)cc1,13.4 µM
4,N[C@H](Cc1c[nH]c2ccccc12)C(=O)O,12.5 µM
5,N[C@H](Cc1ccccc1)C(=O)O,10.7 µM
6,NCCc1ccccn1,7.3 µM
7,N[C@@H](Cc1c[nH]cn1)C(=O)O,29.3 µM
8,NCCc1ccc(O)c(O)c1,9.43 µM
9,NCCc1c[nH]c2ccc(O)cc12,14.2 µM
10,NCc1ccccn1,6.12 µM
11,NCCN1CCOCC1,5.82 µM
12,N[C@H](Cc1ccc(O)cc1)C(=O)O,25.1 µM
13,N[C@@H](Cc1ccc(O)c(O)c1)C(=O)O,8.31 µM
14,CNC[C@H](O)c1ccc(O)c(O)c1,0.72 µM
15,NCCN1CCNCC1,0.81 µM
16,NCCc1c[nH]cn1,10.9 µM
17,N[C@H](Cc1ccc(O)c(O)c1)C(=O)O,13.7 µM
18,N[C@@H](Cc1ccc(O)cc1)C(=O)O,15.7 µM
19,N[C@@H](Cc1c[nH]c2ccccc12)C(=O)O,10.1 µM
